Assay outcomes (PubChem BioAssay)
Hits are enriched below; roughly 2% of the tested compounds scored in any of these assays.
ARFGAP1 inhibitor: rat ARFGAP1 inhibition; actives 0.26% (n = 360,000); Arfgap1-stimulated ARF1 GTP hydrolysis, GDP FP detection; inhibition, % at 16.5 µM; Q62848; AID 651572;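 active = inhibition above a per-plate limit, mean inhibition of low control wells plus 3 SD, cut at about 25% in these data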;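 note: 0% = DMSO wells with enzyme and 100% = wells lacking Arfgap1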
Target sequence (Q62848 1-136 limits assumed): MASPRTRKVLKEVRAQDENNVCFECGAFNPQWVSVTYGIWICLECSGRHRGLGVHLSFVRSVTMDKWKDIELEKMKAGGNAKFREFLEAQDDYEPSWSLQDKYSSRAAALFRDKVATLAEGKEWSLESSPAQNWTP
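Assay system: purified rat His6-Arfgap1 residues 1-136 (GAP domain); Reagent: human Δ17 ARF1 bound to GTP; Dosing: 16.5 µM single point, 1.26% DMSO; Times: GTP hydrolysis reaction 2 h at 25 °C; Signal: FP, GDP Alexa 633 tracer displaced from anti-GDP antibody, 620/688 nm; Measure: % inhibition from polarization.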
MBD2 inh: blocks human MBD2 binding to methylated DNA; Q9UBB5; actives 0.31% (n = 370,000); TR-FRET, MBD2 binding to methylated oligonucleotide; inhibition, % at 4.4 µM; AID 686964; in the data active = inhibition above about 13%
Target sequence (Q9UBB5 whole entry, looked up): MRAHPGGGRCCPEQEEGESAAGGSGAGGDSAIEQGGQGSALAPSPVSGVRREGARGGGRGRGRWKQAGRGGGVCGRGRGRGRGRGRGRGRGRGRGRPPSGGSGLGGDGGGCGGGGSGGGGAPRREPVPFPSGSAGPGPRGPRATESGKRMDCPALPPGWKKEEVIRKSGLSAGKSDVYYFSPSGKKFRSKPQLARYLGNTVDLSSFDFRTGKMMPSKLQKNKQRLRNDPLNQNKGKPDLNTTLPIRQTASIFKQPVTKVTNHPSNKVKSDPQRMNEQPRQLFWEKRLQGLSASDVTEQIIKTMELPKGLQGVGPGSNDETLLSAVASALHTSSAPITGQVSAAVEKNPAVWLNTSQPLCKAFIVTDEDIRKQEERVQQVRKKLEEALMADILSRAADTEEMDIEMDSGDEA
LEDGF integ inh: blocks HIV-1 LEDGF/p75-dependent DNA integration; TR-FRET IN-LEDGF/p75 DNA integration, Eu/Cy5; inhibition, % at 3.7 µM; actives 0.64% (n = 370,000);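 active = inhibition above the screen-wide mean plus 3 SD, cut at about 13% in these data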;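 note: signal is the Cy5 over europium emission ratio at 671 and 618 nm; 0% = plate median of compound wells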
ASAP1 inh: ASAP1 ArfGAP inhibition. Q9ULH1. ASAP1-stimulated ARF1 GTP hydrolysis, GDP FP detection. inhibition, % at 16.5 µM. actives 0.19% (n = 360,000). AID 624377; in the data active = inhibition above about 25%;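 note: 0% = vehicle with enzyme and substrate and 100% = no enzyme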
TCR CD3 inh: human TCR-CD3 binding inhibition. actives 0.37% (n = 360,000). TAMRA-labeled TCR probe fluorescence, biochemical. inhibition, % at 9.4 µM; in the data active = inhibition above about 19%;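 note: recombinant mutant TCR 2C K166C tagged with TAMRA read by polarization; 0% = receptor in buffer alone and 100% = receptor with positive control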
UHRF1 MBD2 ctr: UHRF1 methyl-DNA binding inhibition; actives 0.75% (n = 370,000); inhibition, % at 4.4 µM; UHRF1 binding to methylated oligo, TR-FRET; in the data active = inhibition above about 21%;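 note: UHRF1 SRA domain binding a hemimethylated CpG hairpin DNA probe; 0% = median of test compound wells and 100% = reference inhibitor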
IN multimer act: counter-screen for LEDGF/p75 integration inhibitors: HIV-1 integrase multimerization activators; shares compounds with LEDGF integ inh; TR-FRET HIV-1 integrase multimerization, biochemical; activation, % at 7.7 µM; actives 17% (n = 2,000); AID 1053131; in the data active = activation above about 8.9%
TRFRET interf: TR-FRET optical interference, LEDGF/p75 integration counter-screen; shares compounds with LEDGF integ inh; TR-FRET optical interference counterscreen, HIV-1 IN multimerization; 2,000 tested, under 10 active; inhibition, % at 7.7 µM; AID 1053135;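 active = inhibition above the mean over all tested compounds plus 3 SD, which no compound reached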;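 note: 0% = integrase with antibodies and DMSO and 100% = antibodies without integrase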
IN-LEDGF confirm: LEDGF/p75-dependent HIV-1 integration inhibition, confirmation; shares compounds with LEDGF integ inh; inhibition, % at 3.7 µM; AID 1053136; actives 36% (n = 2,000); TR-FRET LEDGF/p75-dependent HIV-1 integration, biochemical; in the data active = inhibition above about 14%
An asterisk follows results filed as active; . = no result given.

SMILES | ARFGAP1 inhibitor | MBD2 inh | LEDGF integ inh | ASAP1 inh | TCR CD3 inh | UHRF1 MBD2 ctr | IN multimer act | TRFRET interf | IN-LEDGF confirm
CCN(CC)c1cc(Oc2ccccc2)ncn1 | -21 | -3 | 47* | -17 | 0 | 1 | 1 | -5 | -6
O=c1/c(=C/c2ccco2)sc2n1CN(c1ccccc1)CN=2 | 6 | -7 | 17* | -1 | 8 | -2 | 2 | -8 | 4
O=C1c2c(O)cccc2Cc2cccc(O)c21 | -4 | -6 | 2 | -4 | 6 | -3 | . | . | .
COc1cc(NS(=O)(=O)c2ccc(NC(=S)NC(=O)/C=C/c3ccco3)cc2)ncn1 | 4 | 7 | 23* | 8 | 11 | 45* | 8 | -27 | 37*
COCCN(CCOC)Cc1cc(=O)oc2cc(C)c(C)cc12 | 7 | 1 | -1 | -2 | -5 | -2 | . | . | .
CNc1ccc(Br)cc(C(=O)/C=C/c2ccc(OC)cc2)c1=O | -9 | 8 | 30* | 1 | -1 | 12 | 3 | -16 | 27*
Cc1ccc(C2/C(=C(/O)c3ccc(Br)cc3)C(=O)C(=O)N2Cc2ccco2)o1 (stereo not given) | 8 | -5 | 15* | -6 | 0 | 2 | 0 | -2 | 16*
CCCOc1ccc(CC(=O)NCCc2ccccc2)cc1OC | 1 | -5 | 14* | -4 | -2 | 0 | 1 | -5 | -4
O=C(CCl)Nc1ccc(S(=O)(=O)NC2=NCCCCC2)cc1 | -6 | 2 | 17* | -10 | 3 | 4 | -1 | 3 | -3
Nn1cnc2c(ncn2C2OC(CO)C(O)C2O)c1=O (stereo not given) | 1 | -7 | 3 | -2 | -13 | -2 | . | . | .
CC1(C)Cc2c(cnn2-c2ccccc2)C(NC(=O)CCN2CCCC2=O)C1 (stereo not given) | 5 | 0 | 3 | -5 | 7 | -1 | . | . | .
COc1cc(C(=O)NC(=S)N(CCc2ccccc2)CCc2ccccc2)cc(OC)c1OC | -4 | -2 | 14* | 10 | 2 | -6 | 0 | -1 | 6
Cc1ccc(C(=O)NN2C(=O)C3C4c5ccccc5C(c5ccccc54)C3C2=O)cc1 (stereo not given) | 8 | -5 | 3 | 4 | 2 | 3 | . | . | .
C[C@@H]1C=C(C(=O)NCc2ccccc2)O[C@H](OCc2ccc(CO)cc2)C1 | -7 | 9 | 16* | 5 | 5 | 22* | 0 | 2 | 1
COC(=O)C1=C(C)N(CCCC(=O)O)C(=O)NC1c1cc2c(cc1[N+](=O)[O-])OCO2 (stereo not given) | 6 | 2 | 27* | 0 | -1 | 14 | 26* | -94 | 48*
O=c1cc(C(F)(F)F)nc(-n2[nH]c3c(c2=O)CCCC3)[nH]1 | 1 | 2 | 17* | -5 | 0 | 1 | 3 | -10 | -11
O=C(Cn1c(=O)sc2ccccc21)NCc1ccccn1 | -15 | 4 | 19* | -9 | -6 | 2 | 0 | 1 | 1
Cc1ccc(CN2CCN(C(=O)c3ccncc3)CC2)cc1 | -1 | -2 | 75* | -2 | -10 | 1 | 0 | -1 | 4
O=C(NCC(c1cccs1)N1CCOCC1)c1ccccc1NS(=O)(=O)c1ccc(Cl)c([N+](=O)[O-])c1 (stereo not given) | 2 | -6 | 35* | 8 | 12 | -1 | 0 | -1 | -1
CN(C)S(=O)(=O)N1CCC(CO)(Cc2cccc(C(F)(F)F)c2)CC1 | -4 | -3 | 32* | 4 | 7 | -2 | 1 | -3 | -6
Cc1ccccc1OCCCN1CCOCC1 | 5 | 6 | 29* | 0 | -8 | 5 | 1 | -4 | -10
Cc1cc(C)cc(N(CC(=O)NC2CCCCCC2)S(=O)(=O)c2c(C)[nH]c(=O)[nH]c2=O)c1 | -3 | -1 | 1 | 0 | 1 | -1 | . | . | .
COCCCn1cc(CN2CC(N3CCCC3)CS2(=O)=O)nn1 (stereo not given) | -17 | 5 | -2 | -6 | 0 | 10 | . | . | .
CN(C=O)c1cc([N+](=O)[O-])ccc1OCc1ccccc1 | -6 | -11 | 3 | 4 | 9 | 0 | . | . | .
COc1cccc(CNc2cccc3cccnc23)c1O | -2 | -9 | 9 | 6 | -7 | -10 | . | . | .
SMILES | ARFGAP1 inhibitor | MBD2 inh | LEDGF integ inh | ASAP1 inh | TCR CD3 inh | UHRF1 MBD2 ctr | IN multimer act | TRFRET interf | IN-LEDGF confirm
COc1ccc(NC(C)(C)c2nnnn2-c2c(C)cccc2C)cc1 | 8 | 2 | -1 | 8 | -9 | 6 | . | . | .
O=[N+]([O-])c1ccc(COc2cccc(CNc3ccc(F)cc3)c2)cc1 | 4 | -2 | 1 | -18 | -1 | 0 | . | . | .
Cc1nn(Cc2ccc(F)cc2)c(C)c1NC(=O)c1noc2c1CCCCC2 | 1 | 0 | 40* | -3 | 4 | -1 | -1 | 2 | -3
Brc1ccc(C2=Nc3cccc4cccc(c34)N2)o1 | 4 | 6 | 42* | -2 | 11 | 0 | -1 | 4 | 5
COc1ccc(S(=O)(=O)N(C)C[C@H]2Oc3ccc(NC(=O)NC4CCCCC4)cc3C(=O)N([C@H](C)CO)C[C@@H]2C)cc1 | -3 | 0 | -2 | 4 | 4 | -2 | . | . | .
CN(CC(=O)Nc1ncn[nH]1)S(=O)(=O)c1ccc(Cl)cc1 | -3 | 2 | 2 | 0 | 4 | 1 | . | . | .
CN(C)C(=O)OCC1COc2ccccc2O1 (stereo not given) | 14 | 11 | -3 | -16 | 1 | 5 | . | . | .
Cc1ccc(Cc2c(C3CCCCC3)nc3c4ccccc4ccn23)cc1 | -4 | -1 | 5 | -3 | 1 | 13 | . | . | .
COc1ccc(CN2C(=O)CCC2(C)c2nnnn2-c2ccc3c(c2)OCCO3)cc1 (stereo not given) | 6 | 5 | -1 | 10 | -6 | 0 | . | . | .
O=C1/C(=C\c2ccco2)SC(=S)N1C1CCS(=O)(=O)C1 (stereo not given) | 2 | 13 | 40* | 0 | 9 | 54* | 6 | -31 | 48*
CCN(C[C@H]1N[C@@](CC)(C(=O)OC)[C@H]2C(=O)N(Cc3ccccc3)C(=O)[C@@H]12)C(=O)Nc1ccc(OC)cc1 | 8 | 7 | -1 | -11 | -4 | 3 | . | . | .
CC(C)(COC(=O)c1ccccc1)N1CC2CCC(C1)O2 | -2 | 1 | -4 | -4 | -4 | 1 | . | . | .
Cc1noc(/C=C/N(C)C)c1S(=O)(=O)N1CCCC(C(=O)Nc2ccc3c(c2)OCO3)C1 (stereo not given) | 3 | 1 | 15* | -5 | -2 | 0 | -1 | 6 | -4
O=C(Nc1cccc(C(=O)N2CCOCC2)c1)C1CC1 | 12 | -2 | 3 | 5 | 6 | 0 | . | . | .
